# Results taken from ChEMBL document CHEMBL1149771, “Antimicrobial studies of 2,4-dichloro-5-fluorophenyl containing oxadiazoles” (2008).
# Experiments:
# Assay type in all cases: functional
# [1] = test system: Candida albicans; test: Antifungal activity against Candida albicans at 35 degC after 48 hrs
# Outline: (§1)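 Fungicidal endpoint (MFC). 0.1 ml from each broth-dilution tube was spread on agar plates and c.f.u. counted after 48 h at 35 °C. MFC was the lowest concentration killing 99.9% of the inoculum.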
# [2] = test system: Candida albicans; test: Antifungal activity against Candida albicans at 35 degC after 48 hrs by broth dilution method
# Outline: (§2)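 Fungal MIC by broth dilution. Two-fold serial dilutions of compound in nutrient broth were inoculated with about 1.6 × 10⁴–6 × 10⁴ c.f.u./ml. Incubation was 48 h at 35 °C. MIC was the lowest concentration arresting fungal growth.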
# [3] = test system: Trichophyton mentagrophytes; test: Antifungal activity against Trichophyton mentagrophytes at 35 degC after 48 hrs; outline: as §1
# [4] = test system: Trichophyton mentagrophytes; test: Antifungal activity against Trichophyton mentagrophytes at 35 degC after 48 hrs by broth dilution method; outline: as §2
# [5] = test system: Aspergillus fumigatus; test: Antifungal activity against Aspergillus fumigatus at 37 degC after 3 to 4 days by agar […] method
# Outline: (§3)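 Agar well diffusion for fungi, compounds in DMSO. Sabouraud agar was adjusted to pH 5.7 and lawned with a saline spore suspension (a loopful in 3 ml). Plates were dried 1 h at 37 °C, then wells were punched. Incubation was 3–4 days at 37 °C, with controls in triplicate. Inhibition zones were measured against controls, with griseofulvin as standard.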
# [6] = test system: Talaromyces marneffei; test: Antifungal activity against Penicillium marneffei at 35 degC after 48 hrs by broth dilution method; outline: as §2
# [7] = test system: Aspergillus fumigatus; test: Antifungal activity against Aspergillus fumigatus at 35 degC after 48 hrs; outline: as §1
# [8] = test system: Candida albicans; test: Antifungal activity against Candida albicans at 37 degC after 3 to 4 days by agar dilution method; outline: as §3
# [9] = test system: Trichophyton mentagrophytes; test: Antifungal activity against Trichophyton mentagrophytes at 37 degC after 3 to 4 days by agar dilution method; conditions: in the assay text read “agar diffusion method” for “agar dilution method”; outline: as §3
# [10] = test system: Aspergillus fumigatus; test: Antifungal activity against Aspergillus fumigatus at 35 degC after 48 hrs by broth dilution method; outline: as §2
# [11] = test system: Talaromyces marneffei; test: Antifungal activity against Penicillium marneffei at 35 degC after 48 hrs; outline: as §1
# [12] = test system: Talaromyces marneffei; test: Antifungal activity against Penicillium marneffei at 37 degC after 3 to 4 days by agar […] method; outline: as §3
# [13] = test system: Pseudomonas aeruginosa; test: Antibacterial activity against Pseudomonas aeruginosa ATCC 27853 at 35 degC after 18 to 24 hrs
# Outline: (§4)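 Bactericidal endpoint (MBC) taken from the broth-dilution MIC tubes. 0.1 ml from each tube was spread on agar plates and c.f.u. counted after 18–24 h. MBC was the lowest concentration completely killing the bacteria.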
# [14] = test system: Staphylococcus aureus; test: Antibacterial activity against Staphylococcus aureus ATCC 25923 at 35 degC after 18 to 24 hrs; outline: as §4
# [15] = test system: Escherichia coli; test: Antibacterial activity against Escherichia coli ATCC 25922 at 35 degC after 18 to 24 hrs; outline: as §4
# [16] = test system: Escherichia coli; test: Antibacterial activity against Escherichia coli ATCC 25922 at 37 degC after 24 hrs by broth dilution method; conditions: ATCC 25922, 24 h
# Outline: (§5)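 Broth dilution MIC. Nutrient broth held two-fold serial dilutions of compound and was inoculated with about 5 × 10⁵ c.f.u. of actively dividing bacteria. Cultures ran 24 h at 37 °C, with growth checked visually and spectrophotometrically. MIC was the lowest concentration arresting growth. Ciprofloxacin was the standard.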
# [17] = test system: Pseudomonas aeruginosa; test: Antibacterial activity against Pseudomonas aeruginosa ATCC 27853 at 37 degC after 24 hrs by disc diffusion method
# Outline: (§6)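 Disc diffusion on nutrient agar. Plates were spread with 1–2 × […] c.f.u./ml inoculum (0.5 McFarland). Sterile 6.25 mm filter-paper discs were soaked in a known concentration of compound and placed on the agar. Plates were inverted and incubated 24 h at 37 °C. Inhibition zones (mm) were read against solvent and growth controls, with ciprofloxacin as reference.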
# [18] = test system: Klebsiella pneumoniae; test: Antibacterial activity against Klebsiella pneumoniae ATCC 25922 at 37 degC after 24 hrs by disc diffusion method; outline: as §6
# [19] = test system: Escherichia coli; test: Antibacterial activity against Escherichia coli ATCC 25922 at 37 degC after 24 hrs by disc diffusion method; outline: as §6
# [20] = test system: Klebsiella pneumoniae; test: Antibacterial activity against Klebsiella pneumoniae ATCC 25922 at 35 degC after 18 to 24 hrs; conditions: recultured, in the assay text read “Klebsiella pneumoniae (recultured)” for “Klebsiella pneumoniae ATCC 25922”; outline: as §4
# [21] = test system: Staphylococcus aureus; test: Antibacterial activity against Staphylococcus aureus ATCC 25923 at 37 degC after 24 hrs by disc diffusion method; outline: as §6
# [22] = test system: Klebsiella pneumoniae; test: Antibacterial activity against Klebsiella pneumoniae ATCC 25922 at 37 degC after 24 hrs by broth dilution method; conditions: recultured, in the assay text read “Klebsiella pneumoniae (recultured)” for “Klebsiella pneumoniae ATCC 25922”; outline: as §5
# [23] = test system: Pseudomonas aeruginosa; test: Antibacterial activity against Pseudomonas aeruginosa ATCC 27853 at 37 degC after 24 hrs by broth dilution method; conditions: ATCC 27853, 24 h; outline: as §5
# [24] = test system: Staphylococcus aureus; test: Antibacterial activity against Staphylococcus aureus ATCC 25923 at 37 degC after 24 hrs by broth dilution method; conditions: ATCC 25923, 24 h; outline: as §5
Structure (SMILES),MIC [2],MIC [4],MIC [6],MIC [10],MIC [16],MIC [22],MFC [1],MFC [3],inhibition zone (IZ) [5],MFC [7],inhibition zone (IZ) [8],MFC [11],inhibition zone (IZ) [12],MBC [13],MBC [14],MBC [15],inhibition zone (IZ) [18],inhibition zone (IZ) [19],MBC [20],inhibition zone (IZ) [21],other results
Fc1cc(-c2nnc(COc3ccccc3Cl)o2)c(Cl)cc1Cl,25 µg/mL,12.5 µg/mL,> 100 µg/mL,6.25 µg/mL,6.25 µg/mL,25 µg/mL,50 µg/mL,50 µg/mL,19 mm,12.5 µg/mL,10 mm,> 100 µg/mL,,25 µg/mL,50 µg/mL,12.5 µg/mL,12 mm,18 mm,50 µg/mL,15 mm,inhibition zone (IZ) [17]: 15 mm; inhibition zone (IZ) [9]: 12 mm; MIC [23]: 12.5 µg/mL; Activity [12]: >100 µg/mL; MIC [24]: 12.5 µg/mL
Cc1cc(OCc2nnc(-c3cc(F)c(Cl)cc3Cl)o2)ccc1Cl,> 100 µg/mL,> 100 µg/mL,25 µg/mL,25 µg/mL,12.5 µg/mL,> 100 µg/mL,> 100 µg/mL,> 100 µg/mL,8 mm,50 µg/mL,,50 µg/mL,10 mm,> 100 µg/mL,50 µg/mL,100 µg/mL,12 mm,15 mm,> 100 µg/mL,10 mm,Activity [17]: >100 µg/mL; Activity ([8]; in the assay text read “agar diffusion method” for “agar dilution method”): >100 µg/mL; Activity [9]: >100 µg/mL; MIC [23]: > 100 µg/mL; MIC [24]: 25 µg/mL
Fc1cc(-c2cc(-c3nnc(COc4ccc(Cl)cc4)o3)c3ccccc3n2)c(Cl)cc1Cl,12.5 µg/mL,6.25 µg/mL,6.25 µg/mL,6.25 µg/mL,6.25 µg/mL,12.5 µg/mL,50 µg/mL,12.5 µg/mL,16 mm,25 µg/mL,12 mm,12.5 µg/mL,20 mm,25 µg/mL,12.5 µg/mL,6.25 µg/mL,18 mm,25 mm,25 µg/mL,19 mm,inhibition zone (IZ) [17]: 32 mm; inhibition zone (IZ) [9]: 15 mm; MIC [23]: 6.25 µg/mL; MIC [24]: 6.25 µg/mL
O=C(O)c1cn(C2CC2)c2cc(N3CCNCC3)c(F)cc2c1=O [CIPROFLOXACIN],,,,,,12.5 µg/mL,,,,,,,,12.5 µg/mL,12.5 µg/mL,12.5 µg/mL,19 mm,27 mm,12.5 µg/mL,22 mm,inhibition zone (IZ) [17]: 32 mm

# The next lines start with results.
MIC [2],MIC [4],MIC [6],MIC [10],MIC [16],MIC [22],Structure (SMILES),MFC [1],MFC [3],inhibition zone (IZ) [5],MFC [7],inhibition zone (IZ) [8],MFC [11],inhibition zone (IZ) [12],MBC [13],MBC [14],MBC [15],inhibition zone (IZ) [18],inhibition zone (IZ) [19],MBC [20],inhibition zone (IZ) [21],other results
6.25 µg/mL,6.25 µg/mL,6.25 µg/mL,6.25 µg/mL,,,COC1=CC(=O)C[C@@H](C)[C@]12Oc1c(Cl)c(OC)cc(OC)c1C2=O [GRISEOFULVIN],12.5 µg/mL,12.5 µg/mL,27 mm,12.5 µg/mL,30 mm,12.5 µg/mL,20 mm,,,,,,,,inhibition zone (IZ) [9]: 24 mm
12.5 µg/mL,> 100 µg/mL,25 µg/mL,25 µg/mL,6.25 µg/mL,12.5 µg/mL,Cc1ccccc1OCc1nnc(-c2cc(F)c(Cl)cc2Cl)o1,25 µg/mL,> 100 µg/mL,10 mm,100 µg/mL,15 mm,100 µg/mL,8 mm,6.25 µg/mL,25 µg/mL,25 µg/mL,16 mm,27 mm,50 µg/mL,19 mm,inhibition zone (IZ) [17]: 28 mm; Activity [9]: >100 µg/mL; MIC [23]: 6.25 µg/mL; MIC [24]: 6.25 µg/mL
